Bioassay records deposited in PubChem BioAssay by several laboratories.
This is a sample that favours compounds with a hit; in the whole collection about 6.8% have one here.
HSF1 activator: increases HSF-1 driven luciferase reporter signal | NIH3T3-HGL HSF-1 luciferase reporter, MG132, 8 h; 100% = twice DMSO control signal | 300,000 compounds, 1.7% hits | activation, % at 9 µM | AID 504408;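 active = mean replicate activation of at least 50% with a set share of replicates each reaching 50%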;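 note: 0% = median of the neutral control wells and 100% = twice that signal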
PHOSPHO1 inh: PHOSPHO1 (human) inhibition. Q8TCT1. recombinant PHOSPHO1, absorbance phosphatase assay. inhibition, % at 13.3 µM. 290,000 compounds, 1.1% hits; in the data active = inhibition above about 60%
Target sequence (Q8TCT1 whole entry, looked up): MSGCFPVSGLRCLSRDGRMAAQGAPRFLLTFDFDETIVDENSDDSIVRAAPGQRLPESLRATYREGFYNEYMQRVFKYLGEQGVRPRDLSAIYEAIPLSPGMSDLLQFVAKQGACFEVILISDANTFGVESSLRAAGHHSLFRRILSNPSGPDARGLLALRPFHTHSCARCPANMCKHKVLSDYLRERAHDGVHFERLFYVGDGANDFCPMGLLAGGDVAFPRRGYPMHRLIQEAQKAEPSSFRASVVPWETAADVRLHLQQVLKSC
HSF1 inhib: HSF1 inhibition. NIH3T3-HGL HSE-luciferase, MG132-induced, luminescence 8 h; stronger effect = lower value. activity change, negative = inhibition, % at 7.5 µM (by protocol). 300,000 compounds, 0.77% hits;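 active = more than half of replicate wells show activity change below -50%, luminescence cut by over half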;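 note: luciferase reports HSF-1 transcriptional activity via heat shock element; 0% = median of DMSO wells and -100% = zero luminescence signal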
AI-2 QS modul: modulates the Vibrio harveyi AI-2 quorum sensing system; 300,000 compounds, 0.4% hits; Vibrio harveyi JMH597 AI-2 luminescence/OD600 ratio, 9 h; stronger effect = lower value; strain lacks LuxN and CqsS sensors; 0 = neutral-control median; AID 2094; activity change, % at 7.5 µM; in the data active = activity change below about -75%, passing the limit was not always enough;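 note: luminescence divided by OD600 gain over 9 h not by final OD600 alone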
ALR H2O2 inh: blocks human ALR sulfhydryl oxidase activity; P55789; purified ALR, DTT oxidation, H2O2 HRP-luminol luminescence; inhibition, % (concentration not given with the values); 290,000 compounds, 3.8% hits; AID 485317;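 active = mean replicate inhibition above about 79%, with every replicate also reaching it, limit read from the data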
Target sequence (P55789 whole entry, looked up): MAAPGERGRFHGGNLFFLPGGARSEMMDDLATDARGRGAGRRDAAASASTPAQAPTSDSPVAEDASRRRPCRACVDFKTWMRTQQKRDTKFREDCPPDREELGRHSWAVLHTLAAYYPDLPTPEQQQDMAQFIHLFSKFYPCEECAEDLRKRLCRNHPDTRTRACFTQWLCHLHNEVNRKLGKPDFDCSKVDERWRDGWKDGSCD
HCV core dimer: HCV core protein dimerization inhibition. TR-FRET GST/Flag-core106 dimerization, 1536-well. inhibition, % at 5 µM. 300,000 compounds, 0.33% hits. AID 1899;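 active = inhibition above the mean of all tested compounds plus 3 SD, set per screening campaign, cut at about 45% in these data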
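Material: Tagged HCV core106 pair (GST and Flag) | Amount: GST-core106 13.5 nM, Flag-core106 17 nM | Medium: KF-containing HEPES buffer, pH 7.45, DTT, CHAPS, BSA | Reagent: Eu donor and XL665 acceptor anti-tag antibodies | Schedule: 4 h at 22.5 °C | Technique: Time-resolved FRET, ex 340 nm, em 617 and 671 nm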
The depositor's hits bear a star.

`COc1ccc(C2=NCCn3nc4cc([N+](=O)[O-])ccc4c32)cc1` gave HSF1 activator -74, HSF1 inhib -66*, AI-2 QS modul 18, ALR H2O2 inh -25 and HCV core dimer 13.
Screening O=C(CNC(=O)c1ccccc1Br)N/N=C/c1ccc(O)cc1 returned HSF1 activator 3, PHOSPHO1 inh 24, HSF1 inhib -4, AI-2 QS modul 11, ALR H2O2 inh 99* and HCV core dimer -1.
`CCN(CC)CCn1c2c(c(SCC(=O)Nc3nc4ccccc4s3)nc1=O)CCC2` gave HSF1 activator 8, HSF1 inhib 2, AI-2 QS modul 11, ALR H2O2 inh 98* and HCV core dimer -3.
`CC1=C(CC(=O)O)c2cc(F)ccc2/C1=C\c1ccc(S(C)=O)cc1` (stereo not drawn) gave HSF1 activator -6, PHOSPHO1 inh 4, HSF1 inhib 1, AI-2 QS modul 6, ALR H2O2 inh -18 and HCV core dimer -1.
`Cc1cccc(N2C(=O)C(O)=C(C(=O)c3cccs3)C2c2ccc(C(C)C)cc2)n1` (stereo not drawn) gave HSF1 activator inconclusive, PHOSPHO1 inh 20, HSF1 inhib 22, AI-2 QS modul 26, ALR H2O2 inh 98* and HCV core dimer 20.
Screening CC(C)c1ccc(NCCC(=O)c2cccs2)cc1 returned HSF1 activator -19, PHOSPHO1 inh 2, HSF1 inhib -9, AI-2 QS modul -64 and HCV core dimer -4.
O=C(CSc1nnc(-c2ccncc2)n1Cc1ccco1)N1c2ccccc2Sc2ccc(Cl)cc21 was read as HSF1 activator 70*, PHOSPHO1 inh 14, HSF1 inhib 63, AI-2 QS modul 14, ALR H2O2 inh -7 and HCV core dimer 18.
For CCc1ccc(Nc2nnc(SC3CCOC3=O)s2)cc1 (stereo not drawn) the results were HSF1 activator 11, PHOSPHO1 inh -33, HSF1 inhib 12, AI-2 QS modul inconclusive and HCV core dimer 1.
CCC(C)(NC=O)C(=O)Nc1c(C)cccc1C (stereo not drawn) was read as HSF1 activator -8, PHOSPHO1 inh 32, HSF1 inhib -11, AI-2 QS modul 18 and HCV core dimer 0.
O=C(/C=C/c1ccc(S(=O)(=O)N2CCOCC2)cc1)NC(=S)Nc1ccc(N2CCOCC2)cc1 was read as HSF1 activator 18, PHOSPHO1 inh -21, HSF1 inhib 0, AI-2 QS modul 11, ALR H2O2 inh 6 and HCV core dimer 15.
`Cc1cc(C(=O)CN2C(=O)CCC2=O)c(C)n1Cc1ccccc1` gave HSF1 activator -19, PHOSPHO1 inh 55, HSF1 inhib -4, AI-2 QS modul 18, ALR H2O2 inh 94* and HCV core dimer 12.
Screening CC(NC(=O)COC(=O)C12CC3CC(CC(Br)(C3)C1)C2)c1ccccc1 (stereo not drawn) returned ALR H2O2 inh -1.
Screening COc1ccc(NC(=O)c2ccc(Br)o2)cc1 returned HSF1 activator 38, PHOSPHO1 inh -6, HSF1 inhib 24, AI-2 QS modul 8, ALR H2O2 inh -19 and HCV core dimer 2.
`Cc1ccc(NC(=O)CSc2nnc(/N=C/N(C)C)s2)cc1` gave HSF1 activator 0, PHOSPHO1 inh 32, HSF1 inhib -12, AI-2 QS modul 38, ALR H2O2 inh -4 and HCV core dimer -2.
Screening COc1cccc(NC(=O)CSc2nc(=O)n(CCN(C)C)c3c2CCCC3)c1 returned HSF1 activator 8, HSF1 inhib -2, AI-2 QS modul 13, ALR H2O2 inh 97* and HCV core dimer 0.
For COc1ccc(N2CCN(S(=O)(=O)c3ccc(OC)c(C(=O)N4CCCC4)c3)CC2)cc1 the results were HSF1 activator 34, PHOSPHO1 inh 18, HSF1 inhib 3, AI-2 QS modul 24 and HCV core dimer 11.
`COc1ccc(Oc2c(C)oc3c(CN4CCOCC4)c(O)ccc3c2=O)cc1` gave HSF1 activator -2, PHOSPHO1 inh 60*, HSF1 inhib -2, AI-2 QS modul 22, ALR H2O2 inh 1 and HCV core dimer -4.
For CC(=O)Nc1cccc(NC(=O)c2cccc(-c3ccc(O)cc3)c2)c1 the results were HSF1 activator 49, PHOSPHO1 inh 11, HSF1 inhib 26, AI-2 QS modul 22, ALR H2O2 inh 99* and HCV core dimer 0.
`Cc1ccc(-n2ncc3c2CC(C)(C)CC3NC(=O)CCc2c(C)noc2C)cc1` (stereo not drawn) gave HSF1 activator -1, PHOSPHO1 inh 47, HSF1 inhib 1, AI-2 QS modul 4 and ALR H2O2 inh -16.
For Cc1cc(C(=O)NC2CCCN(Cc3ccc(Cl)cc3)C2)n(C)n1 (stereo not drawn) the results were HSF1 activator -89, PHOSPHO1 inh 47, HSF1 inhib -85*, AI-2 QS modul 23 and ALR H2O2 inh -13.
CC(=O)OCC(=O)Nc1c(C)cc(C)cc1C was read as HSF1 activator 2, PHOSPHO1 inh -14, HSF1 inhib 3, AI-2 QS modul -3, ALR H2O2 inh 5 and HCV core dimer -10.
For COc1ccc(-c2nc(SCC(=O)Nc3nccs3)c(-c3ccc(Cl)cc3)[nH]2)cc1 the results were HSF1 activator 12, PHOSPHO1 inh -9, HSF1 inhib 2, AI-2 QS modul 13, ALR H2O2 inh 37 and HCV core dimer -4.
Screening COc1ccccc1OCC(=O)N1CCCC(Nc2cccc(F)c2)C1 (stereo not drawn) returned HSF1 activator 17, PHOSPHO1 inh 52, HSF1 inhib 2, AI-2 QS modul 14, ALR H2O2 inh -3 and HCV core dimer -6.
CCC(/C=N/NC(=O)C(N)=O)CC was read as HSF1 activator 2, PHOSPHO1 inh -7, HSF1 inhib 0, AI-2 QS modul 10, ALR H2O2 inh 98* and HCV core dimer -8.
`NC(=O)COc1ccc(Nc2nnc(-c3ccc(O)cc3)c3ccccc23)cc1` gave HSF1 activator -20, PHOSPHO1 inh 36, HSF1 inhib -3, AI-2 QS modul 12, ALR H2O2 inh 99* and HCV core dimer -7.
Screening O=c1[nH]c(SCc2n[nH]c(=S)n2-c2ccccc2)nc2sc3c(c12)CCC3 returned HSF1 activator 39, PHOSPHO1 inh 85*, HSF1 inhib 10, AI-2 QS modul 21, ALR H2O2 inh 2 and HCV core dimer 8.
For CCc1ccc(NC(=O)CSc2nc3n[nH]c(C)c3c(=N)n2-c2cccc(OC)c2)cc1 the results were HSF1 activator 69*, PHOSPHO1 inh 2, HSF1 inhib 40, AI-2 QS modul 16, ALR H2O2 inh -14 and HCV core dimer 4.
CCN(CC)c1ccc(/C=C2\C(=N)N3N=C(CC(=O)N4CCOCC4)SC3=NC2=O)cc1 was read as HSF1 activator -6, PHOSPHO1 inh 38, HSF1 inhib -6, AI-2 QS modul 14, ALR H2O2 inh 98* and HCV core dimer -2.
For CC(C)(C)c1ccc(OCC(=O)N2CCCCCC2)c(Br)c1 the results were HSF1 activator 69*, PHOSPHO1 inh 13, HSF1 inhib 37, AI-2 QS modul 31, ALR H2O2 inh -9 and HCV core dimer 8.
